Common to all, as to format: functional
In experiment [1] the test system is Bacillus subtilis. Put plainly: Antimicrobial activity against Bacillus subtilis after 24 hrs by microdilution susceptibility test. An outline of the steps: (§1)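 MIC was determined by broth microdilution, using Müller–Hinton broth for bacteria and Sabouraud liquid medium for fungi. Stocks were made in DMF and serially diluted twofold. Wells were inoculated at 10⁶ CFU/mL and plates incubated at 36 °C for 24–48 h, with controls included. Only compounds giving agar-diffusion zones >14 mm were tested.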

The test system of experiment [2] is Pseudomonas aeruginosa. Nature of the experiment: Antimicrobial activity against Pseudomonas aeruginosa after 24 hrs by microdilution susceptibility test. In outline: as §1
On the technique in general: In broth dilution the organism is exposed to a series of concentrations in liquid medium.

The test system of experiment [3] is Fusarium oxysporum. Put plainly: Antimicrobial activity against Fusarium oxysporum after 48 hrs by microdilution susceptibility test. An outline of the steps: as §1
Experiment [4] relates to Pseudomonas aeruginosa. Nature of the experiment: Antimicrobial activity against Pseudomonas aeruginosa at 1 mg/mL after 24 hrs by agar disc diffusion method. To be noted: read-out: DIZ. In outline:
(§2)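 Sterile 5 mm filter paper disks were impregnated with test solution in DMF (1 mg/mL) and placed on agar plates seeded with the test organism, in triplicate. Bacteria were incubated at 37 °C for 24 h and fungi for […] (so in the source). The read-out was the average inhibition zone diameter around the disks, in mm.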

Experiment [5] deals with Bacillus thuringiensis. Nature of the experiment: Antimicrobial activity against Bacillus thuringiensis at 1 mg/mL after 24 hrs by agar disc diffusion method. Particulars: read-out: DIZ. In outline: as §2
For experiment [6], the system named is Escherichia coli. Put plainly: Antimicrobial activity against Escherichia coli after 24 hrs by microdilution susceptibility test. An outline of the steps: as §1
For experiment [7], the system named is Bacillus thuringiensis. Put plainly: Antimicrobial activity against Bacillus thuringiensis after 24 hrs by microdilution susceptibility test. An outline of the steps: as §1
The subject of experiment [8] is Escherichia coli. Nature of the experiment: Antimicrobial activity against Escherichia coli at 1 mg/mL after 24 hrs by agar disc diffusion method. To be noted: read-out: DIZ. An outline of the steps:
as §2
Background: Agar diffusion results depend on both activity and mobility in agar.

Experiment [9] relates to Fusarium oxysporum. Put plainly: Antimicrobial activity against Fusarium oxysporum at 1 mg/mL after 48 hrs by agar disc diffusion method. To be noted: read-out: DIZ. In outline:
as §2

In experiment [10] the test system is Botrytis fabae. Nature of the experiment: Antimicrobial activity against Botrytis fabae at 1 mg/mL […] by agar disc diffusion method. Particulars: read-out: DIZ.
Experiment [11] concerns Bacillus subtilis. Put plainly: Antimicrobial activity against Bacillus subtilis at 1 mg/mL after 24 hrs by agar disc diffusion method. Particulars: read-out: DIZ. In outline: as §2
Experiment [12] concerns Botrytis fabae. Nature of the experiment: Antimicrobial activity against Botrytis fabae after 48 hrs by microdilution susceptibility test. In outline: as §1

This is an account of results in ChEMBL document CHEMBL2331322, “Synthesis and antimicrobial activity of some new benzo and naphthonitrile derivatives” (2013).

Values after ≈ are worked out from the molar mass of the structure shown.

On to `N#Cc1ccccc1C(/N=N/c1ccccc1)C(N)=O` (configuration not stated), for which the results for the MBC in the experiment with Bacillus subtilis [1] and in the experiment on Escherichia coli [6] were 100 mg/L (≈ 378 µM) and 200 mg/L (≈ 757 µM), respectively. Besides, the MIC stood at 12.5 mg/L (≈ 47.3 µM) against Bacillus subtilis [1]; 25 mg/L (≈ 94.6 µM) with Pseudomonas aeruginosa [2]; 12.5 mg/L (≈ 47.3 µM) in the experiment with Fusarium oxysporum [3]; 25 mg/L (≈ 94.6 µM) in the experiment on Escherichia coli [6]; 12.5 mg/L (≈ 47.3 µM) with Bacillus thuringiensis [7]; 25 mg/L (≈ 94.6 µM) in the experiment on Botrytis fabae [12]. In addition, the zone of inhibition at 1000 µg/mL with Pseudomonas aeruginosa [4] amounted to 31 mm; with Bacillus thuringiensis [5], 37 mm; in the experiment with Escherichia coli [8] it was 15 mm; in the experiment with Fusarium oxysporum [9], 27 mm; with Botrytis fabae [10], 15 mm; in the experiment with Bacillus subtilis [11] it was 37 mm.
Take `N#Cc1ccccc1C(/N=N/c1ccc(Cl)cc1)C(N)=O` (configuration not stated): the minimal bactericidal concentration (MBC) in the experiment on Bacillus subtilis [1] turned out to be 50 mg/L (≈ 167 µM); against Escherichia coli [6] it was 100 mg/L (≈ 335 µM). For the same molecule, the minimum inhibitory concentration (MIC) is 6.25 mg/L (≈ 20.9 µM) in the experiment with Bacillus subtilis [1]; 25 mg/L (≈ 83.7 µM) in the experiment with Pseudomonas aeruginosa [2]; 25 mg/L (≈ 83.7 µM) with Fusarium oxysporum [3]; 12.5 mg/L (≈ 41.8 µM) against Escherichia coli [6]; 12.5 mg/L (≈ 41.8 µM) against Bacillus thuringiensis [7]; 12.5 mg/L (≈ 41.8 µM) against Botrytis fabae [12]. The zone of inhibition at 1000 µg/mL in the experiment with Pseudomonas aeruginosa [4] was 15 mm; in the experiment with Bacillus thuringiensis [5] it was 33 mm; in the experiment on Escherichia coli [8], 27 mm; with Fusarium oxysporum [9] it was 16 mm; in the experiment on Botrytis fabae [10], 16 mm; in the experiment on Bacillus subtilis [11], 38 mm.
Consider `Cc1ccc(/N=N/C(C(N)=O)c2ccccc2C#N)cc1` (configuration not stated), for which the minimum bactericidal concentration (MBC) came to 100 mg/L (≈ 359 µM) in the experiment on Bacillus subtilis [1] and 200 mg/L (≈ 719 µM) against Escherichia coli [6]. Further, the minimum inhibitory concentration (MIC) with Bacillus subtilis [1] stood at 25 mg/L (≈ 89.8 µM); against Pseudomonas aeruginosa [2], 12.5 mg/L (≈ 44.9 µM); in the experiment on Fusarium oxysporum [3], 25 mg/L (≈ 89.8 µM); against Escherichia coli [6], 50 mg/L (≈ 180 µM); in the experiment with Bacillus thuringiensis [7], 50 mg/L (≈ 180 µM); in the experiment with Botrytis fabae [12], 25 mg/L (≈ 89.8 µM). In addition, the zone of inhibition at 1000 µg/mL in the experiment on Pseudomonas aeruginosa [4] turned out to be 16 mm; in the experiment on Bacillus thuringiensis [5] it was 36 mm; in the experiment with Escherichia coli [8] it was 15 mm; in the experiment on Fusarium oxysporum [9], 38 mm; in the experiment on Botrytis fabae [10] it was 20 mm; in the experiment on Bacillus subtilis [11], 31 mm.
For `COc1ccc(/N=N/C(C(N)=O)c2ccccc2C#N)cc1` (configuration not stated), the minimal bactericidal concentration (MBC) with Bacillus subtilis [1] and in the experiment on Escherichia coli [6] was 100 mg/L (≈ 340 µM) each time. Also, the MIC was found to be 25 mg/L (≈ 84.9 µM) with Bacillus subtilis [1]; 25 mg/L (≈ 84.9 µM) in the experiment with Pseudomonas aeruginosa [2]; 25 mg/L (≈ 84.9 µM) against Fusarium oxysporum [3]; 12.5 mg/L (≈ 42.5 µM) against Escherichia coli [6]; 12.5 mg/L (≈ 42.5 µM) in the experiment with Bacillus thuringiensis [7]; 50 mg/L (≈ 170 µM) against Botrytis fabae [12]. The zone of inhibition at 1000 µg/mL turned out to be 32 mm in the experiment with Pseudomonas aeruginosa [4]; 19 mm with Bacillus thuringiensis [5]; 30 mm in the experiment with Escherichia coli [8]; 16 mm in the experiment on Fusarium oxysporum [9]; 26 mm in the experiment with Botrytis fabae [10]; 32 mm in the experiment on Bacillus subtilis [11].
With `CC1(C)S[C@@H]2[C@H](NC(=O)[C@H](N)c3ccccc3)C(=O)N2[C@H]1C(=O)O` [AMPICILLIN], the MBC with Bacillus subtilis [1] was 50 mg/L (≈ 143 µM); with Escherichia coli [6], 25 mg/L (≈ 71.5 µM). For the same molecule, the MIC in the experiment on Bacillus subtilis [1] worked out at 3.12 mg/L (≈ 8.94 µM); against Escherichia coli [6], 6.25 mg/L (≈ 17.9 µM). Further, the zone of inhibition at 1000 µg/mL turned out to be 38 mm in the experiment with Escherichia coli [8] and 40 mm in the experiment on Bacillus subtilis [11].
Take `CC(=O)OCC1=C(C(=O)O)N2C(=O)[C@@H](NC(=O)Cc3cccs3)[C@H]2SC1` [CEPHALOTHIN]: the MIC in the experiment on Bacillus subtilis [1], against Pseudomonas aeruginosa [2], against Escherichia coli [6] and against Bacillus thuringiensis [7] was 6.25 mg/L (≈ 15.8 µM) in each case. For the same molecule, the zone of inhibition at 1000 µg/mL amounted to 37 mm in the experiment on Pseudomonas aeruginosa [4], 37 mm in the experiment with Bacillus thuringiensis [5], 38 mm in the experiment with Escherichia coli [8] and 36 mm with Bacillus subtilis [11].
Take `O=C(N[C@H](CO)[C@H](O)c1ccc([N+](=O)[O-])cc1)C(Cl)Cl` [CHLORAMPHENICOL]: the minimum inhibitory concentration (MIC) with Bacillus subtilis [1] was 3.12 mg/L (≈ 9.67 µM); in the experiment with Pseudomonas aeruginosa [2], 6.25 mg/L (≈ 19.3 µM); in the experiment on Escherichia coli [6], 6.25 mg/L (≈ 19.3 µM); against Bacillus thuringiensis [7] it was 3.12 mg/L (≈ 9.67 µM). For the same molecule, the zone of inhibition at 1000 µg/mL worked out at 38 mm in the experiment on Pseudomonas aeruginosa [4], 44 mm with Bacillus thuringiensis [5], 37 mm with Escherichia coli [8] and 44 mm in the experiment on Bacillus subtilis [11].
For the molecule `C[C@@H]1C[C@@H]([C@H](O)CC2CC(=O)NC(=O)C2)C(=O)[C@@H](C)C1` [CYCLOHEXIMIDE], the minimum inhibitory concentration (MIC) with Fusarium oxysporum [3] and in the experiment on Botrytis fabae [12] was 3.12 mg/L (≈ 11.1 µM) each time. The results for the zone of inhibition at 1000 µg/mL with Fusarium oxysporum [9] and in the experiment on Botrytis fabae [10] were 43 mm and 42 mm, respectively.

The term MBC denotes the lowest tested concentration that kills the bacteria rather than only halting them. Higher therefore signals weaker bactericidal potency. As a reminder, the MIC is the smallest concentration in the dilution series that meets the test's criterion for growth inhibition.
